Data taken from ChEMBL document CHEMBL4184233, “Design and synthesis of novel dasatinib derivatives as inhibitors of leukemia stem cells” (Bioorg Med Chem Lett, 2018).
Activity calls are given as the source filed them. No cut-off for these calls is given here.

Experiments:
[1] = test system: HL-60; assay: Growth inhibition of human HL60 cells; type: functional, cell-based
[2] = test system: K562; assay: Growth inhibition of human K562 cells; type: functional, cell-based
[3] = test system: KG-1a; assay: Growth inhibition of human KG1a cells; type: functional, cell-based
[4] = test system: MCF7; assay: Inhibition of colony formation in human MCF7 cells incubated for 10 days by crystal violet staining based plate cloning test; type: functional, cell-based
How it was run: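 MCF-7 colony formation assay. Cells received low, middle and high concentrations (0.96/1.90/3.80 μM or 0.68/1.35/2.70 μM, depending on compound) for 10 days. Colony counts were compared with an untreated control group, with significance at P < 0.05 and P < 0.01.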

[5] = test system: Mus musculus; assay: Toxicity in Kunming mouse assessed as survival rat at 500 mg/kg, po dosed once for 2 weeks; type: organism-based; settings: in vivo, 336 h
How it was run: (§1)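 Single oral dose to mice, then observed for 14 days with survival rate recorded. Doses tested were 200, 500 and 1000 mg/kg. The dasatinib comparator was given at 200 mg/kg only.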

[6] = Toxicity in Kunming mouse assessed as survival rat at 200 mg/kg, po dosed once for 2 weeks; type: organism-based; settings: in vivo; how it was run: as §1
[7] = test system: Mus musculus; assay: Toxicity in Kunming mouse assessed as survival rat at 1000 mg/kg, po dosed once for 2 weeks; type: organism-based; settings: in vivo, 336 h; how it was run: as §1
[8] = test system: B16-BL6; assay: Inhibition of cell migration of mouse B16-BL6 cells at 1.43 uM incubated for 24 to 48 hrs by cell wound scratch assay; type: functional, cell-based
How it was run: (§2)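 Wound-scratch migration assay in mouse B16BL6 monolayers. Each compound was given at a single concentration for 2 days, and migration was compared with an untreated control group.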

[9] = test system: KG-1a; assay: Potency index, ratio of IC50 for dasatinib to IC50 for test compound for growth inhibition of human KG1a cells; type: functional
[10] = test system: B16-BL6; assay: Inhibition of cell migration of mouse B16-BL6 cells at 0.82 uM incubated for 24 to 48 hrs by cell wound scratch assay; type: functional, cell-based; how it was run: as §2
[11] = test system: MCF7; settings: Homo sapiens, 7.5 uM
[12] = test system: B16-BL6; settings: Mus musculus, 8.13 uM

Row | Structure (SMILES) | IC50 [1] [nM] | IC50 [2] [nM] | IC50 [3] [nM] | other results
1 | Cc1nc(Nc2ncc(C(=O)Nc3c(C)cccc3Cl)s2)cc(N2CCN(CCN=C=S)CC2)n1 | 1.07 | 3.77 | 1960 | 
2 | Cc1nc(Nc2ncc(-c3nnc(-c4c(C)cccc4Cl)o3)s2)cc(N2CCN(CCO)CC2)n1 | 150 | 230 | 50 | inhibition [4]: Dose-dependent effect; Activity [5]: Non-Toxic; survival at 336 h [6]: 100%; Activity [7]: Non-Toxic; inhibition [8]: Active; Ratio IC50 [9]: 180
3 | Cc1nc(Nc2ncc(-c3cn(-c4c(C)cccc4Cl)nn3)s2)cc(N2CCN(CCO)CC2)n1 | 4.19 | 14.1 | 140 | inhibition [4]: Dose-dependent effect; Activity [5]: Non-Toxic; inhibition [10]: Active; survival at 336 h [6]: 100%; Activity [7]: Non-Toxic
4 | Cc1nc(Nc2ncc(C(=O)Nc3c(C)cccc3Cl)s2)cc(N2CCN(CCO)CC2)n1 [DASATINIB] | 0.11 | 0.069 | 8980 | inhibition [11]: Active; inhibition [12]: Active; survival at 336 h [6]: 100%
5 | Cc1nc(Nc2ncc(-c3nnc(-c4c(C)cccc4Cl)o3)s2)cc(N2CCN(CCNC(=O)CCl)CC2)n1 | 2120 | 3060 | 9750 | 
6 | Cc1nc(Nc2ncc(C(=O)Nc3c(C)cccc3Cl)s2)cc(N2CCN(CCNC(=O)CCl)CC2)n1 | 0.86 | 1.67 | 13600 | 
7 | Cc1nc(Nc2ncc(C(=O)Nc3c(C)cccc3Cl)s2)cc(N2CCN(CCN)CC2)n1 | 0.25 | 0.72 | 25400 | 

The remaining compounds from weak to strong by IC50 [1], led by results:

Row | IC50 [1] [nM] | IC50 [2] [nM] | Structure (SMILES) | IC50 [3] [nM] | other results
8 | 1420 | 1810 | Cc1nc(Nc2ncc(-c3nnc(-c4c(C)cccc4Cl)o3)s2)cc(N2CCN(CCN=C=S)CC2)n1 | 150 | 
9 | 160 | 150 | C=CC(=O)NCCN1CCN(c2cc(Nc3ncc(-c4nnc(-c5c(C)cccc5Cl)o4)s3)nc(C)n2)CC1 | 110 | 
10 | 110 | 260 | Cc1nc(Nc2ncc(-c3nnc(-c4c(C)cccc4Cl)o3)s2)cc(N2CCN(CCN)CC2)n1 | 680 | 
11 | 16.6 | 36.5 | Cc1nc(Nc2ncc(-c3cn(-c4c(C)cccc4Cl)nn3)s2)cc(N2CCN(CCN=C=S)CC2)n1 | 320 | 
12 | 9.82 | 17.6 | Cc1nc(Nc2ncc(-c3cn(-c4c(C)cccc4Cl)nn3)s2)cc(N2CCN(CCNC(=O)CCl)CC2)n1 | 450 | 
13 | 5.46 | 15.1 | C=CC(=O)NCCN1CCN(c2cc(Nc3ncc(-c4cn(-c5c(C)cccc5Cl)nn4)s3)nc(C)n2)CC1 | 250 | 
14 | 4.08 | 11.7 | Cc1nc(Nc2ncc(-c3cn(-c4c(C)cccc4Cl)nn3)s2)cc(N2CCN(CCN)CC2)n1 | 2060 | 
15 | 0.26 | 0.039 | C=CC(=O)NCCN1CCN(c2cc(Nc3ncc(C(=O)Nc4c(C)cccc4Cl)s3)nc(C)n2)CC1 | 12900 | 
